Test results: PMC12123421 (Journal of medicinal chemistry, 2022)
Entries after “also recorded” stand apart in the source; their conditions may differ.

Key:
P. gingivalis ATCC 33277 [1] = assay: Colony forming unit; format: cell-based, Porphyromonas gingivalis; details: 24 h exposure, CFUs counted after 5 days
In short: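 P. gingivalis ATCC 33277 at 1 × 10^8 cells/well, grown exponentially in supplemented BHI under anaerobic conditions in 96-well plates. Exposed 24 h to test compound in DMSO at 1, 10 or 100 μM. Negative controls were medium or DMSO; positive controls were tetracycline 2.81 μM and zafirlukast 25 and 50 μM. Cultures diluted 1:400, spread on blood agar, and CFUs counted after 5 days anaerobic.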

P. gingivalis ATCC 33277 [2] = assay: Percent growth inhibition of planktonic P. gingivalis, colorimetric WST-1 assay; format: cell-based, Porphyromonas gingivalis; details: for P. gingivalis growth inhibition: 2.5 h after addition of WST-1; for inhibition at 100 µM / inhibition at 10 µM: Porphyromonas gingivalis, ATCC33277, read-out: P. gingivalis growth inhibition
[3] = Cytotoxic effect on oral epithelial cells; format: cell-based, human; details: human, OKF6/hTERT immortalized oral keratinocyte cells
[4] = tested on: immortalized oral keratinocyte (OKF6) cells; assay: Cytotoxic effect on oral epithelial cells; format: cell-based, human; details: 24 h, microscopy
HepG2 = assay: Mammalian cytotoxicity assay; format: cell-based; details: for concentration up to which no toxicity was exhibited (HepG2): range 0–62.6 μg/mL, 24 h; for non-toxic concentration as fold of bactericidal concentration (HepG2): vs bactericidal concentration against P. gingivalis
In short: (§1)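 Cells counted at about 80% confluence and seeded in 96-well plates: 10,000 cells/well for HEK-293, 3,000 cells/well for BEAS-2B and HepG2. Adhered 16 h at 37 °C, 5% CO2. Fresh medium with test compound at 0–62.6 μg/mL (from 1000× stocks) or 0.1% DMSO added, 24 h. Resazurin added 6 h; fluorescence read at 560/590 nm. Survival expressed relative to DMSO wells after medium-only blank subtraction.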

BEAS-2B = assay: Mammalian cytotoxicity assay; format: cell-based, human; details: for concentration up to which no toxicity was observed (BEAS-2B): range 0–62.6 μg/mL, 24 h; for non-toxic concentration as fold of bactericidal concentration (BEAS-2B): vs bactericidal concentration against P. gingivalis
In short: as §1

HEK-293 = assay: Mammalian cytotoxicity assay; format: cell-based, human; details: for concentration up to which no toxicity was exhibited (HEK-293): range 0–62.6 μg/mL, 24 h; for non-toxic concentration as fold of bactericidal concentration (HEK-293): vs bactericidal concentration against P. gingivalis
In short: as §1

[5] = tested on: P. gingivalis ATCC 33277 biofilm; assay: Inhibition of mono-species biofilm growth, safranin staining; format: cell-based, Porphyromonas gingivalis; details: at all concentrations tested (10, 25, 50, and 100 μM), 48 h
In short: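 P. gingivalis ATCC 33277 at 1 × 10^8 bacteria/well, grown logarithmically in supplemented BHI in 96-well plates. Exposed to test compound in DMSO (10, 25, 50, 100 μM) for 48 h, anaerobic, gentle shaking. Negative controls were medium or DMSO; positive controls were tetracycline 2.81 μM and zafirlukast 50 μM. Medium removed, biofilm washed three times with PBS, stained with 0.1% safranin, and percentage biofilm growth determined.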

[6] = tested on: murine red blood cells (mRBCs); assay: Hemolytic activity against murine red blood cells; format: cell-based; details: at concentrations up to 27 μg/mL, data not shown
F. nucleatum ATCC 25586 = assay: Percent growth inhibition, colorimetric WST-1 assay; format: cell-based, Fusobacterium nucleatum; details: 24 h, 30 min after addition of WST-1
In short: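 F. nucleatum was grown in supplemented BHI to log phase (3–4 h after subculture), then seeded at 10^8 cells/well in 90 μL. It was exposed anaerobically to test compound in DMSO (1, 10, 100 μM) for 24 h. WST-1 reagent was added, and absorbance was read at 405 nm (reference 600 nm). % inhibition = 100 × [OD(control) − OD(treated)]/OD(control).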

[7] = at all concentrations tested (1, 10, and 100 μM)

COc1ccc(Cc2cn(C)c3ccc([N+](=O)[O-])cc23)cc1C(=O)NS(=O)(=O)c1ccccc1Cl [Compound 21b]
growth inhibition by CFU assay (bactericidal activity) (P. gingivalis ATCC 33277 [1]; 10 μM, 10 µM): bactericidal
P. gingivalis growth inhibition (P. gingivalis ATCC 33277 [2]; 100 μM, 24 h): comparable or superior activity
inhibition at 100 µM (P. gingivalis ATCC 33277 [2]): 61 to 73%
viability at 24 h, 10 µM [3]: 9 to 63%
viability at 24 h, 100 µM [3]: 5 to 23%
cytotoxicity to OKF6 cells by cell morphology and density ([4]; 100 μM): slight increase in cytotoxicity
concentration up to which no toxicity was exhibited (HepG2) (HepG2): up to 62.6 μg/mL
non-toxic concentration as fold of bactericidal concentration (HepG2) (HepG2): 11- to 13 fold
concentration up to which no toxicity was observed (BEAS-2B) (BEAS-2B): up to 31.3 μg/mL
non-toxic concentration as fold of bactericidal concentration (BEAS-2B) (BEAS-2B): 6 fold
concentration up to which no toxicity was exhibited (HEK-293) (HEK-293): up to 62.6 μg/mL
non-toxic concentration as fold of bactericidal concentration (HEK-293) (HEK-293): 11- to 13 fold

CCCn1cc(Cc2ccc(OC)c(C(=O)NS(=O)(=O)c3ccc([N+](=O)[O-])cc3)c2)c2cc([N+](=O)[O-])ccc21 [Compound 23g]
growth inhibition by CFU assay (bactericidal activity) (P. gingivalis ATCC 33277 [1]; 10 μM): not bactericidal
P. gingivalis growth inhibition (P. gingivalis ATCC 33277 [2]; 1 μM, 24 h): comparable or superior activity
P. gingivalis growth inhibition (P. gingivalis ATCC 33277 [2]; 10 μM, 24 h): comparable or superior activity
P. gingivalis growth inhibition (P. gingivalis ATCC 33277 [2]; 100 μM, 24 h): comparable or superior activity
inhibition at 10 µM (P. gingivalis ATCC 33277 [2]): 77 to 90%
P. gingivalis growth inhibition (P. gingivalis ATCC 33277 [2]; [7]): 60–90%

COc1ccc(Cc2cn(C)c3ccc([N+](=O)[O-])cc23)cc1C(=O)NS(=O)(=O)c1ccc([N+](=O)[O-])cc1 [Compound 21g]
growth inhibition by CFU assay (bactericidal activity) (P. gingivalis ATCC 33277 [1]; 10 μM): bactericidal
P. gingivalis growth inhibition (P. gingivalis ATCC 33277 [2]; 10 μM, 24 h): comparable or superior activity
P. gingivalis growth inhibition (P. gingivalis ATCC 33277 [2]; 100 μM, 24 h): comparable or superior activity
biofilm growth [5]: at least 86%

CCCCn1cc(Cc2ccc(OC)c(C(=O)NS(=O)(=O)c3ccccc3F)c2)c2cc([N+](=O)[O-])ccc21 [Compound 24a]
P. gingivalis growth inhibition (P. gingivalis ATCC 33277 [2]; 1 μM, 24 h): little to no activity

CCCn1cc(Cc2ccc(OC)c(C(=O)NS(=O)(=O)c3ccccc3F)c2)c2cc([N+](=O)[O-])ccc21 [Compound 23a]
P. gingivalis growth inhibition (P. gingivalis ATCC 33277 [2]; 1 μM, 24 h): little to no activity

COc1cc(C(=O)NS(=O)(=O)c2ccccc2C)ccc1Cc1cn(C)c2ccc(NC(=O)OC3CCCC3)cc12 [ZAF, zafirlukast, reference compound]
viability at 24 h, 25 µM [3]: 41%
concentration up to which no toxicity was exhibited (HepG2) (HepG2): up to 62.6 μg/mL
concentration up to which no toxicity was observed (BEAS-2B) (BEAS-2B): up to 62.6 μg/mL
concentration up to which no toxicity was exhibited (HEK-293) (HEK-293): up to 31.3 μg/mL

CCCCn1cc(Cc2ccc(OC)c(C(=O)NS(=O)(=O)c3ccc([N+](=O)[O-])cc3)c2)c2cc([N+](=O)[O-])ccc21 [Compound 24g]
growth inhibition by CFU assay (bactericidal activity) (P. gingivalis ATCC 33277 [1]; 100 μM): bactericidal activity
P. gingivalis growth inhibition (P. gingivalis ATCC 33277 [2]; 1 μM, 24 h): comparable or superior activity
P. gingivalis growth inhibition (P. gingivalis ATCC 33277 [2]; 10 μM, 24 h): comparable or superior activity
P. gingivalis growth inhibition (P. gingivalis ATCC 33277 [2]; 100 μM, 24 h): comparable or superior activity
inhibition at 10 µM (P. gingivalis ATCC 33277 [2]): 77 to 90%
P. gingivalis growth inhibition (P. gingivalis ATCC 33277 [2]; [7]): 69–90%
viability at 24 h, 10 µM [3]: 9 to 63%
viability at 24 h, 100 µM [3]: 5 to 23%
cytotoxicity to OKF6 cells by cell morphology and density ([4]; 10 μM): low toxicity; also recorded: little to no cytotoxicity
cytotoxicity to OKF6 cells by cell morphology and density ([4]; 100 μM): slight decrease in cell density

COc1ccc(Cc2cn(CC(C)C)c3ccc([N+](=O)[O-])cc23)cc1C(=O)NS(=O)(=O)c1ccc([N+](=O)[O-])cc1 [Compound 25g]
growth inhibition by CFU assay (bactericidal activity) (P. gingivalis ATCC 33277 [1]; 10 μM): not bactericidal
P. gingivalis growth inhibition (P. gingivalis ATCC 33277 [2]; 100 μM, 24 h): comparable or superior activity
inhibition at 100 µM (P. gingivalis ATCC 33277 [2]): 61 to 73%

COc1ccc(Cc2cn(C)c3ccc([N+](=O)[O-])cc23)cc1C(=O)NS(=O)(=O)c1ccccc1Br [Compound 21c]
growth inhibition by CFU assay (bactericidal activity) (P. gingivalis ATCC 33277 [1]; 10 μM, 10 µM): bactericidal
P. gingivalis growth inhibition (P. gingivalis ATCC 33277 [2]; 100 μM, 24 h): comparable or superior activity
inhibition at 100 µM (P. gingivalis ATCC 33277 [2]): 61 to 73%
viability at 24 h, 10 µM [3]: 9 to 63%
viability at 24 h, 100 µM [3]: 5 to 23%
cytotoxicity to OKF6 cells by cell morphology and density ([4]; 10 μM): low toxicity
cytotoxicity to OKF6 cells by cell morphology and density ([4]; 100 μM): slight increase in cytotoxicity
concentration up to which no toxicity was exhibited (HepG2) (HepG2): up to 62.6 μg/mL
non-toxic concentration as fold of bactericidal concentration (HepG2) (HepG2): 11- to 13 fold
concentration up to which no toxicity was observed (BEAS-2B) (BEAS-2B): up to 31.3 μg/mL
non-toxic concentration as fold of bactericidal concentration (BEAS-2B) (BEAS-2B): 6 fold
concentration up to which no toxicity was exhibited (HEK-293) (HEK-293): up to 62.6 μg/mL
non-toxic concentration as fold of bactericidal concentration (HEK-293) (HEK-293): 11- to 13 fold

COc1ccc(Cc2cn(C)c3ccc([N+](=O)[O-])cc23)cc1C(=O)NS(=O)(=O)c1ccccc1F [Compound 21a]
P. gingivalis growth inhibition (P. gingivalis ATCC 33277 [2]; 100 μM, 24 h): comparable or superior activity
inhibition at 100 µM (P. gingivalis ATCC 33277 [2]): 61 to 73%
concentration up to which no toxicity was exhibited (HepG2) (HepG2): up to 62.6 μg/mL
non-toxic concentration as fold of bactericidal concentration (HepG2) (HepG2): 11- to 13 fold
concentration up to which no toxicity was observed (BEAS-2B) (BEAS-2B): up to 62.6 μg/mL
non-toxic concentration as fold of bactericidal concentration (BEAS-2B) (BEAS-2B): 11- to 13 fold
concentration up to which no toxicity was exhibited (HEK-293) (HEK-293): up to 62.6 μg/mL
non-toxic concentration as fold of bactericidal concentration (HEK-293) (HEK-293): 11- to 13 fold

C[C@@H]1[C@H](O)[C@@H](C)/C=C/C=C/C=C/C=C/C=C/C=C/C=C/[C@H](O[C@@H]2O[C@H](C)[C@@H](O)[C@H](N)[C@@H]2O)C[C@@H]2O[C@](O)(C[C@@H](O)C[C@@H](O)[C@H](O)CC[C@@H](O)C[C@@H](O)CC(=O)O[C@H]1C)C[C@H](O)[C@H]2C(=O)O [amphotericin B]
hemolytic activity [6]: 0%

CCn1cc(Cc2ccc(OC)c(C(=O)NS(=O)(=O)c3ccc([N+](=O)[O-])cc3)c2)c2cc([N+](=O)[O-])ccc21 [Compound 22g]
growth inhibition by CFU assay (bactericidal activity) (P. gingivalis ATCC 33277 [1]; 10 μM): not bactericidal
P. gingivalis growth inhibition (P. gingivalis ATCC 33277 [2]; 10 μM, 24 h): comparable or superior activity
P. gingivalis growth inhibition (P. gingivalis ATCC 33277 [2]; 100 μM, 24 h): comparable or superior activity

COc1ccc(Cc2cn(C)c3ccc([N+](=O)[O-])cc23)cc1C(=O)NS(=O)(=O)c1c(F)cccc1F [Compound 21d]
growth inhibition against F. nucleatum (F. nucleatum ATCC 25586; 1 μM): no activity
growth inhibition against F. nucleatum (F. nucleatum ATCC 25586; 10 μM): no activity
growth inhibition by CFU assay (bactericidal activity) (P. gingivalis ATCC 33277 [1]; 10 μM): not bactericidal
P. gingivalis growth inhibition (P. gingivalis ATCC 33277 [2]; 100 μM, 24 h): comparable or superior activity
inhibition at 100 µM (P. gingivalis ATCC 33277 [2]): 61 to 73%
